In data set [1] the test system is HCT116 tumor. In words: Anti-tumor treatment response. It is filed as in vivo, NU/J nude mice. As to conditions: 0.1 mmol/kg i.v., Q3D×8, n=4 mice. The method in brief: (§1)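 At 50–100 mm³, mice were randomised into three groups (n=4). Groups received i.v. 0.1 mmol/kg test compound, parent drug or PBS, all in 1% DMSO, every 3 days (Q3D×8). Caliper volume = (smallest dimension)² × largest × 0.5. Day-33 volumes were expressed relative to PBS.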

A short description of data set [2]: Ex vivo CEST MRI of organs. It is filed as in vivo, NU/J nude mice. The note with it: 0.2 mmol/kg i.v.; 2 h p.i. for Olsa-RVRR, 0.5 h p.i. for olsalazine; n=4 mice. Summed up:
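Female nude mice carried s.c. HCT116 (left flank) and LoVo (right flank) xenografts of 100-200 mm³. They received 0.2 mmol/kg test compound i.v. in PBS with 1% DMSO and were killed at 2 h or 30 min. Major organs were placed in PBS in a sealed well plate for CEST imaging. Signal was computed as MTR_asym, expressed relative to muscle; mean±SD, n=4.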

Data set [3] has as its system DNA methyltransferase (DNMT). Description: DNMT activity/inhibition assay kit on nuclear extracts of treated cells. It is filed as cell-based, human. The note with it: HCT116 cells, 500 μM for 3 h, measured 48 h later, n=3. The method in brief:
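5×10⁶ HCT116 cells were incubated 3 h at 37 °C with or without 500 μM test compound, washed three times and cultured in fresh McCoy's 5A. After 48 h, nuclear proteins were extracted with a kit and quantified by Bradford assay. DNMT activity was measured with an activity/inhibition kit using 8 μg nuclear protein per well.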

The subject of data set [4] is HCT116 tumor. Description: In vivo CEST MRI of tumor xenograft. The arrangement: species or system NU/J nude mice. As to conditions: 0.2 mmol/kg i.v.; no significant difference between HCT116 and LoVo tumors. The method in brief:
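Female NU/J nude mice bore s.c. HCT116 (left flank) and LoVo (right flank) xenografts, 1×10⁶ cells each. At 100–200 mm³, mice received i.v. 0.2 mmol/kg test compound or parent drug in PBS with 1% DMSO. Serial CEST MRI over 24 h at 11.7 T used RARE, TR/TE 5,000/3.7 ms, B₁ 3.6 μT, t_sat 4 s, and offsets ±7.4–12.6 ppm. The 0 h MTR_asym was subtracted; n=4 mice.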

Another data set concerns LoVo tumor. In words: Anti-tumor treatment response. The note with it: 0.1 mmol/kg i.v., Q3D×8, n=4 mice. It is filed as in vivo, NU/J nude mice. The method in brief:
as §1

The subject of data set [5] is HCT116 cells. Description: CEST MRI of incubated cells. As to conditions: 500 μM, 3 h; for CEST signal, fold less compared to Olsa-RVRR: after subtracting values of non-treated cells; for OlsaCEST signal, fold larger compared to free olsalazine: in vitro. It is filed as cell-based, human.
Data set [6] is described as follows: Mouse body weight during treatment. It is filed as in vivo, NU/J nude mice. The note with it: 0.1 mmol/kg i.v., Q3D×8, n=4 mice. Summed up: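 Female NU/J nude mice, 6-8 weeks old, carried s.c. xenografts of 1×10⁶ HCT116 (left flank) and 1×10⁶ LoVo (right flank) cells. Repeated i.v. dosing (QD3×8) began after tumor cell injection, with a PBS control group. Body weight was recorded over time and reported as mean±SD, n=4 mice.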

A short description of data set [7]: In vitro CEST MRI of solutions. As to conditions: 11.7 T, 37 °C. It is filed as physicochemical. The method in brief:
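Compound (0.625–10 mM) was dissolved in 10 mM PBS and titrated with 3 M HCl/NaOH to pH 5.0–8.0. Samples in 1 mm capillaries were held at 37 °C at 11.7 T. RARE CEST used TR/TE 6,000/5 ms, B₁ 3.6 μT, and offsets −12 to 12 ppm in 0.3 ppm steps. B₀ was WASSR-corrected. MTR_asym was computed from ±Δω signals over S₀; exchange rate came from QUESP across saturation powers.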

The subject of data set [8] is HCT116 cells. Description: Cell viability, acridine orange/propidium iodide counting. It is filed as cell-based, human. As to conditions: 48 h incubation.
A further data set deals with furin (Homo sapiens, UniProt P09958). Description: Furin-controlled condensation in solution followed by HPLC. It is filed as biochemical. The note with it: 25 μM, 250 μM GSH + 0.5 nmol U-1 furin, 12 h, 37 °C. Summed up: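 25 μM test compound was incubated with 250 μM GSH at 37 °C, pH 7.4. Reduction alone ran 2 h; with 0.5 nmol U⁻¹ furin added, incubation ran 12 h. Reduced, cleaved and condensed products were followed by HPLC. Conversion to dimer was tracked as a function of time.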
Sequence of furin (P09958 108-595 limits assumed): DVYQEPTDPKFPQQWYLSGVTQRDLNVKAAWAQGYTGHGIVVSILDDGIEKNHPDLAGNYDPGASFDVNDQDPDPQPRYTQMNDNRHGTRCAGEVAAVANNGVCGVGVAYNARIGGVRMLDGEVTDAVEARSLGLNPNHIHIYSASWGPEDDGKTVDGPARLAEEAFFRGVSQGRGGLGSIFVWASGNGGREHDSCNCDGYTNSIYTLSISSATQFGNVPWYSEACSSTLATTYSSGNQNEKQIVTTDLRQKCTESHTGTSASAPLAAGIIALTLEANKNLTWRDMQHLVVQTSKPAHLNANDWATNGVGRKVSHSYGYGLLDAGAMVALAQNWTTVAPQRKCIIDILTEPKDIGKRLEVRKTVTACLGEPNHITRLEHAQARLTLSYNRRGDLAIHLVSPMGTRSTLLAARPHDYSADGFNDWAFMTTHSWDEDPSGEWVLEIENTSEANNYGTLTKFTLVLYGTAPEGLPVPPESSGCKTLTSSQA

The nature of data set [9]: TEM and DLS of nanoparticle formation. It is filed as physicochemical. As to conditions: 250 μM GSH + 0.5 nmol U-1 furin, 12 h, furin buffer. Summed up:
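25 μM test compound was incubated 12 h in furin buffer with 250 μM GSH and 0.5 nmol U⁻¹ furin. The resulting particles were examined by TEM, and their size distribution was measured by DLS.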

Data set [10] has as its system HCT116 cells. Description: 3D-SIM super-resolution fluorescence imaging of cells. It is filed as cell-based, human. As to conditions: 8 μM, 3 h. The method in brief:
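Cells were exposed for 3 h to 8 μM test compound or free Alexa 488, PBS-washed, fixed 10 min in 4% paraformaldehyde and mounted in DAPI-containing medium. Super-resolution images were acquired with simultaneous 405 nm (DAPI) and 488 nm (Alexa 488) excitation. Experiments were repeated three times.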

For a further data set, the system named is LoVo cells. Description: 3D-SIM super-resolution fluorescence imaging of cells. It is filed as cell-based, human. The note with it: 8 μM, 3 h. Summed up: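 Cells were incubated 3 h with 8 μM Alexa-conjugated test probe or free Alexa 488 dye, then washed three times with PBS. They were fixed in 4% paraformaldehyde for 10 min, washed again and mounted with DAPI-containing medium. 3D-SIM used 405 nm (DAPI) and 488 nm (Alexa 488) excitation. Experiments were repeated three times.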

A further data set concerns HCT116 and LoVo tumors. In words: 3D-SIM imaging of resected tumors. It is filed as in vivo, NU/J nude mouse. As to conditions: 50 nmol i.v., tumors resected at 2 h post-injection. Summed up:
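Female NU/J nude mice, 6-8 weeks old, carried s.c. xenografts of 1×10⁶ HCT116 and 1×10⁶ LoVo cells. Each received 50 nmol of test compound or free Alexa 488 i.v.; tumors were resected at 2 h. Tissue was formalin-fixed overnight, cryoprotected overnight in 30% w/v sucrose at 4 °C, OCT-embedded, cut at 10 μm and DAPI-mounted. Imaging used 405/488 nm excitation.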

Consider `O=C(O)c1cc(/N=N/c2ccc(O)c(C(=O)O)c2)ccc1O` [olsalazine], for which the “average tumor volume at day 33 compared to PBS control group set at 100%” value in the data set with HCT116 tumor [1] is recorded as ~ 88%. In addition, the “organ distribution of OlsaCEST signal ex vivo” value in data set [2] is given as “both tumor sites showed comparable CEST signals”. Also, the DNMT inhibition result in data set [3] is on record as “no significant DNMT inhibition”. Besides, the “maximum OlsaCEST intensity in tumors at 0.5 h p.i.” value with HCT116 tumor [4] is given as ~ 1.8%. Further, the “average tumor volume at day 33 compared to PBS control group set at 100%” value in the data set with LoVo tumor turned out to be 86%. The “OlsaCEST signal versus non-incubated cells” value in the data set with HCT116 cells [5] (p>0.05) was “no significant difference between free olsalazine-incubated cells and non-incubated cells”. For the same compound, the body weight entry in data set [6] is “did not show any significant differences in body weight”. For the same compound, in data set [7] (10 mM in PBS), the “CEST peak offset from the water proton signal” value was ~ 9.8 ppm. In data set [7] (10 mM, pH 7.4, QUESP method), the “proton exchange rate (kex)” value is recorded as 697 Hz. In the data set on HCT116 cells [8], the “dose to obtain a toxic effect comparable to Olsa-RVRR at 125 μM” value was 2.5 mM and the “fold dose increase needed versus Olsa-RVRR for comparable toxic effect” value was 20 fold.
Consider “Ac-Arg-Val-Arg-Arg-Cys(StBu)-Lys(olsalazine) [CTR2]”, for which the DNMT inhibition entry in data set [3] was “no significant DNMT inhibition”. The “furin cleavage of the reduced compound” value at furin is given as “cleaved to cleaved CTR2 without condensation”. Moreover, in the data set with HCT116 cells [5], the “CEST signal, fold less compared to Olsa-RVRR” value was found to be 5.2 fold and the “OlsaCEST signal, fold larger compared to free olsalazine” value is 2.3 fold. For the same compound, the “nanoparticle formation with GSH and furin (TEM)” value in data set [9] is recorded as “no nanoparticles were formed”.
For the compound “Ac-Arg-Val-Arg-Arg-Cys(StBu)-Lys(Alexa 488)-2-cyanobenzothiazole [Alexa-RVRR]”, the “intracellular green fluorescence (3D-SIM)” value in the data set with HCT116 cells [10] is reported as “clustering of green fluorescent nanoparticles”; in the data set on LoVo cells it was “much less”. Also, the “green fluorescent nanoparticles in tumors (3D-SIM)” value in the data set with HCT116 and LoVo tumors is “much higher quantity of green fluorescent nanoparticles”.
Consider RKRCRV [CTR1], for which the DNMT inhibition result in data set [3] is “no significant DNMT inhibition”. The “furin cleavage of the reduced compound” value at furin was “could not be further cleaved”. Further, in the data set with HCT116 cells [5], the “CEST signal, fold less compared to Olsa-RVRR” value is on record as 4.4 fold and the “OlsaCEST signal, fold larger compared to free olsalazine” value was found to be 2.8 fold. In addition, the “nanoparticle formation with GSH and furin (TEM)” value in [9] is “no nanoparticles were formed”.

These data come from paper PMC6872935 (Nature materials, 2019).
